The values below come from PubChem BioAssay AID624399 (The Scripps Research Institute Molecular Screening Center, 2012).

Calls of active or inactive are those of the source.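 Rule for the calls: active = increase in reporter activity of 20% or more; inactive = increase below 20%, or a negative response.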

The test system of the experiment is BG1Luc4E2 cells, ERE-luciferase luminescence, 24 h. Description: estrogenic induction of ERE reporter expression – BG1Luc4E2 ovarian carcinoma cells, luminescence, counter-screen for AHR activator project, late-stage follow-up (AID 624399). The conditions noted are these: at 10 µM; hits give high values. The gist of the method:
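Repeats: triplicate wells per compound; assay system: BG1Luc4E2 cells, firefly luciferase reporter under two synthetic EREs; measured by: firefly luciferase luminescence measured after cell lysis; control set: 17β-estradiol at 1 nM as positive control; schedule: 24 h compound exposure at 37 °C after 5-day depletion; read-out: maximum % reporter activation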
For orientation: The purpose of a counterscreen is to sort out artefacts and off-target activity.
As to `CN(Cc1cc(-c2cccs2)n[nH]1)Cc1coc2ccccc2c1=O`, the activation was -2.6% (inactive).
Under `O=C(CSc1nc(-c2ccc(F)cc2)cs1)Nc1ccccn1` stands 1% (inactive).
The figure for `COc1ccc(-c2cc(-c3ccc(C)cc3O)[nH]n2)cc1` is -7.2% (inactive).
The figure for `Cc1ccc(NC(=O)c2ccc(C(=O)Nc3ccc(C)cc3C)nc2)c(C)c1` is -1.6% (inactive); for `Cc1ccnc(NC(=O)CSc2nc3ccccc3s2)c1` it is -3.7% (inactive).
On to `COc1ccc(Nc2cc(Cl)nc(N)n2)cc1`, for which the activation is 2.2% (inactive).
The figure for `Cc1ccc(-c2cc(-c3ccc(Cl)cc3)n[nH]2)c(O)c1` is 3.2% (inactive); for `Nc1nc(Cl)cc(Nc2ccc(Oc3ccccc3)cc2)n1` it is 3.3% (inactive).
Under `COc1ccc(O)c(-c2cc(-c3cccs3)[nH]n2)c1` stands -3% (inactive); under `Cc1cc(Br)cc(C)c1Nc1ccnc(Nc2ccc(C#N)cc2)n1`, -3.5% (inactive); under `Cc1cccc(NC(=O)c2cc(-c3ccc(C)cc3O)n[nH]2)c1`, 1.8% (inactive).
The figure for `COc1ccc(NC(=O)c2ccc(C(=O)Nc3ccc(OC)cc3OC)nc2)c(OC)c1` is -0.5% (inactive); for `Cc1ccc(O)c(-c2cc(-c3ccccc3Cl)[nH]n2)c1` it is 11.6% (inactive).
`O=C(CSc1nc2ccccc2s1)Nc1ccc(Cl)cn1`: the activation is -2% (inactive).
Under `CCOC(=O)c1c(C)nn(-c2cc(Cl)ccc2Cl)c1C` stands -3.3% (inactive).
The figure for `Nc1nc(Cl)cc(Nc2ccccc2F)n1` is -0.9% (inactive); for `Cc1cc(Nc2ccc(F)cc2)nc(N)n1` it is -2.7% (inactive).
For `O=C(CSc1nc2ccccc2s1)Nc1ccccn1`, the activation is -1% (inactive).
Under `COc1ccc(Cl)cc1NC(=O)c1ccc(C(=O)Nc2cc(Cl)ccc2OC)nc1` stands -3.6% (inactive); under `Cc1ccc(-c2cc(-c3ccc(F)cc3)n[nH]2)c(O)c1`, 5.8% (inactive).
Under `Cc1cccc(C)c1NC(=O)c1ccc(C(=O)Nc2c(C)cccc2C)nc1` stands -5.1% (inactive).
Under `COc1ccc(Nc2cc(Cl)nc(N)n2)cc1OC` stands 13.6% (inactive).
Regarding `Cc1csc(SCC(=O)Nc2ccccn2)n1`, the activation is -2.6% (inactive).
Under `CCOc1ccccc1NC(=O)c1ccc(C(=O)Nc2ccccc2OCC)nc1` stands -2.8% (inactive); under `Cc1ccc(-c2cc(-c3cccc(F)c3)n[nH]2)c(O)c1`, 3.8% (inactive).
